Laboratory results published in ChEMBL document CHEMBL1177688, “Synthesis of novel pyrazolic analogues of chalcones and their 3-aryl-4-(3-aryl-4,5-dihydro-1H-pyrazol-5-yl)-1-phenyl-1H-pyrazole derivatives as potential antitumor agents” (2010).

Columns and labels:
Format in all cases: functional
[1] = test system: SR; assay: Antiproliferative activity against human SR cells after 48 hrs by SRB assay
How it was run: (§1)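 NCI 60-cell-line human tumour panel, secondary five-dose screen. Compounds tested at 100, 10, 1.0, 0.1 and 0.01 µM with 48 h continuous exposure. Cell growth was estimated by sulforhodamine B protein staining. GI50 is the concentration giving a 50% reduction in net protein increase relative to untreated control cells over the incubation. TGI and LC50 were also derived.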

[2] = test system: OVCAR-5; assay: Antiproliferative activity against human OVCAR5 cells after 48 hrs by SRB assay; conditions: OVCAR-5, 48 h; for CC50: read-out: LC50 (the source's name); how it was run: as §1
[3] = test system: HT-29; assay: Antiproliferative activity against human HT-29 cells after 48 hrs by SRB assay; conditions: HT-29, 48 h, read-out: LC50 (the source's name); how it was run: as §1
[4] = test system: A498; assay: Antiproliferative activity against human A498 cells after 48 hrs by SRB assay; conditions: A498, 48 h; for CC50: read-out: LC50 (the source's name); how it was run: as §1
[5] = test system: MCF7; assay: Antiproliferative activity against human MCF7 cells after 48 hrs by SRB assay; conditions: MCF7, 48 h, read-out: LC50 (the source's name); how it was run: as §1
[6] = test system: MDA-MB-435; assay: Antiproliferative activity against human MDA-MB-435 cells after 48 hrs by SRB assay; conditions: MDA-MB-435, 48 h, read-out: LC50 (the source's name); how it was run: as §1
[7] = test system: MDA-MB-231; assay: Antiproliferative activity against human MDA-MB-231 cells after 48 hrs by SRB assay; conditions: MDA-MB-231, 48 h
How it was run: (§2)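 NCI 60-cell human tumour line panel. Continuous 48 h drug exposure at five concentrations (100, 10, 1.0, 0.1, 0.01 µM). Cell growth estimated by sulforhodamine B protein staining. GI50 = concentration giving 50% reduction in net protein increase versus control cells over the incubation. LC50 = molar concentration killing 50% of cells.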

[8] = test system: RXF 393; assay: Antiproliferative activity against human RXF393 cells after 48 hrs by SRB assay; conditions: RXF 393, 48 h; how it was run: as §2
[9] = test system: Malme-3M; assay: Antiproliferative activity against human MALME-3M cells after 48 hrs by SRB assay; conditions: for CC50: read-out: LC50 (the source's name); how it was run: as §1
[10] = test system: T47D; assay: Antiproliferative activity against human T47D cells after 48 hrs by SRB assay; how it was run: as §2
[11] = test system: CAKI-1; assay: Antiproliferative activity against human Caki1 cells after 48 hrs by SRB assay; conditions: CAKI-1, 48 h; how it was run: as §2
[12] = test system: NCI/ADR-RES; assay: Antiproliferative activity against human NCI/ADR-RES cells after 48 hrs by SRB assay; how it was run: as §2
[13] = test system: SF-539; assay: Antiproliferative activity against human SF539 cells after 48 hrs by SRB assay; conditions: SF-539, 48 h; how it was run: as §2
[14] = test system: MDA-MB-468; assay: Antiproliferative activity against human MDA-MB-468 cells after 48 hrs by SRB assay; conditions: MDA-MB-468, 48 h; for CC50: read-out: LC50 (the source's name); how it was run: as §1
[15] = test system: SK-MEL-2; assay: Antiproliferative activity against human SK-MEL-2 cells after 48 hrs by SRB assay; conditions: SK-MEL-2, 48 h; for CC50: read-out: LC50 (the source's name); how it was run: as §1
[16] = test system: UACC-257; assay: Antiproliferative activity against human UACC257 cells after 48 hrs by SRB assay; conditions: UACC-257, 48 h; how it was run: as §1
[17] = test system: NCI-H226; assay: Antiproliferative activity against human NCI-H226 cells after 48 hrs by SRB assay; conditions: NCI-H226, 48 h; for CC50: read-out: LC50 (the source's name); how it was run: as §1
[18] = test system: TK-10; assay: Antiproliferative activity against human TK10 cells after 48 hrs by SRB assay; conditions: TK-10, 48 h; for CC50: read-out: LC50 (the source's name); how it was run: as §1
[19] = test system: HCC 2998; assay: Antiproliferative activity against human HCC2998 cells after 48 hrs by SRB assay; conditions: HCC 2998, 48 h; for CC50: read-out: LC50 (the source's name); how it was run: as §1
[20] = test system: ACHN; assay: Antiproliferative activity against human ACHN cells after 48 hrs by SRB assay; how it was run: as §2
[21] = test system: SNB-19; assay: Antiproliferative activity against human SNB19 cells after 48 hrs by SRB assay; conditions: SNB-19, 48 h; for CC50: read-out: LC50 (the source's name); how it was run: as §1
[22] = test system: LOX IMVI; assay: Antiproliferative activity against human LOXIMVI cells after 48 hrs by SRB assay; how it was run: as §1
[23] = test system: NCI-H460; assay: Antiproliferative activity against human NCI-H460 cells after 48 hrs by SRB assay; conditions: NCI-H460, 48 h; how it was run: as §1
[24] = test system: HOP-92; assay: Antiproliferative activity against human HOP92 cells after 48 hrs by SRB assay; conditions: HOP-92, 48 h; how it was run: as §1
[25] = test system: DU-145; assay: Antiproliferative activity against human DU145 cells after 48 hrs by SRB assay; conditions: DU-145, 48 h, read-out: LC50 (the source's name); how it was run: as §1
[26] = test system: KM12; assay: Antiproliferative activity against human KM12 cells after 48 hrs by SRB assay; conditions: KM12, 48 h, read-out: LC50 (the source's name); how it was run: as §1
[27] = test system: SF-295; assay: Antiproliferative activity against human SF295 cells after 48 hrs by SRB assay; conditions: SF-295, 48 h; for CC50: read-out: LC50 (the source's name); how it was run: as §1
[28] = test system: SK-MEL-5; assay: Antiproliferative activity against human SK-MEL-5 cells after 48 hrs by SRB assay; conditions: SK-MEL-5, 48 h; how it was run: as §2
[29] = test system: IGROV-1; assay: Antiproliferative activity against human IGROV1 cells after 48 hrs by SRB assay; conditions: IGROV-1, 48 h; for CC50: read-out: LC50 (the source's name); how it was run: as §1
[30] = test system: NCI-H23; assay: Antiproliferative activity against human NCI-H23 cells after 48 hrs by SRB assay; conditions: NCI-H23, 48 h; how it was run: as §2
[31] = test system: SK-OV-3; assay: Antiproliferative activity against human SKOV3 cells after 48 hrs by SRB assay; conditions: SK-OV-3, 48 h; for CC50: read-out: LC50 (the source's name); how it was run: as §1
[32] = test system: M14; assay: Antiproliferative activity against human M14 cells after 48 hrs by SRB assay; conditions: M14, 48 h, read-out: LC50 (the source's name); how it was run: as §1
[33] = test system: SK-MEL-28; assay: Antiproliferative activity against human SK-MEL-28 cells after 48 hrs by SRB assay; conditions: SK-MEL-28, 48 h, read-out: LC50 (the source's name); how it was run: as §1
[34] = test system: A549; assay: Antiproliferative activity against human A549 cells after 48 hrs by SRB assay; conditions: A549, 48 h, read-out: LC50 (the source's name); how it was run: as §1
[35] = Antiproliferative activity against human […] cells after 48 hrs by SRB assay; how it was run: as §1
[36] = test system: EKVX; assay: Antiproliferative activity against human EKVX cells after 48 hrs by SRB assay; conditions: for CC50: read-out: LC50 (the source's name); how it was run: as §1
[37] = test system: NCI-H322M; assay: Antiproliferative activity against human NCI-H322M cells after 48 hrs by SRB assay; conditions: read-out: LC50 (the source's name); how it was run: as §1
[38] = test system: UACC-62; assay: Antiproliferative activity against human UACC62 cells after 48 hrs by SRB assay; conditions: UACC-62, 48 h; for CC50: read-out: LC50 (the source's name); how it was run: as §1
[39] = read-out: LC50 (the source's name)

O=C(/C=C/c1cn(-c2ccccc2)nc1-c1ccc([N+](=O)[O-])cc1)c1ccc(Cl)cc1
GI50 [1]: 2.76 µM | LC50 (50% net cell kill) [1]: > 100 µM | GI50 [2]: > 100 µM | CC50 [2]: > 100 µM | CC50 [3]: > 100 µM | GI50 [4]: 3.14 µM | CC50 [4]: > 100 µM | CC50 [5]: > 100 µM | CC50 [6]: > 100 µM | GI50 [7]: 2.45 µM | CC50 [7, 39]: > 100 µM | GI50 [8]: 2.08 µM | CC50 [8, 39]: 9.87 µM | GI50 [9]: 2.44 µM | CC50 [9]: > 100 µM | GI50 [10]: 1.12 µM | CC50 [10, 39]: > 100 µM | GI50 [11]: 4.56 µM | CC50 [11, 39]: > 100 µM | GI50 [12]: 4.64 µM | CC50 [12, 39]: > 100 µM | GI50 [13]: 3.95 µM | CC50 [13, 39]: > 100 µM | GI50 [14]: 2.91 µM | CC50 [14]: > 100 µM | GI50 [15]: 6.99 µM | CC50 [15]: 57.9 µM | GI50 [16]: > 100 µM | LC50 (concentration killing 50% of cells) [16]: > 100 µM | GI50 [17]: 3.77 µM | CC50 [17]: > 100 µM | GI50 [18]: 3.12 µM | CC50 [18]: > 100 µM | GI50 [19]: > 100 µM | CC50 [19]: > 100 µM | GI50 [20]: 4.27 µM | CC50 [20, 39]: > 100 µM | GI50 [21]: 4.9 µM | CC50 [21]: > 100 µM | CC50 [22, 39]: > 100 µM | CC50 [23, 39]: > 100 µM | CC50 [24, 39]: > 100 µM | CC50 [25]: > 100 µM | CC50 [26]: > 100 µM | GI50 [27]: 2.32 µM | CC50 [27]: 74.1 µM | GI50 [28]: > 100 µM | CC50 [28, 39]: > 100 µM | GI50 [29]: 3.54 µM | CC50 [29]: > 100 µM | GI50 [30]: 4.99 µM | CC50 [30, 39]: > 100 µM | GI50 [31]: 12.5 µM | CC50 [31]: > 100 µM | CC50 [32]: > 100 µM | CC50 [33]: > 100 µM | CC50 [34]: > 100 µM | GI50 [35]: 1.86 µM | LC50 (50% lethal concentration) [35]: > 100 µM | GI50 [36]: 4.97 µM | CC50 [36]: > 100 µM | CC50 [37]: > 100 µM | GI50 [38]: 11.4 µM | CC50 [38]: > 100 µM

COc1ccc(C2=NN(C(C)=O)C(c3cn(-c4ccccc4)nc3-c3ccc(Cl)cc3)C2)cc1 (centres undefined)
GI50 [1]: 1.57 µM | GI50 [2]: 1.81 µM | CC50 [2]: > 100 µM | CC50 [3]: > 100 µM | CC50 [4]: > 100 µM | CC50 [5]: > 100 µM | CC50 [6]: > 100 µM | GI50 [7]: 1.88 µM | GI50 [8]: 1.82 µM | CC50 [9]: > 100 µM | GI50 [10]: 1.9 µM | GI50 [11]: 1.96 µM | GI50 [12]: 1.8 µM | GI50 [13]: 1.87 µM | CC50 [14]: > 100 µM | CC50 [15]: > 100 µM | GI50 [16]: > 100 µM | LC50 (concentration killing 50% of cells) [16]: > 100 µM | CC50 [17]: > 100 µM | CC50 [18]: > 100 µM | GI50 [19]: 2.21 µM | CC50 [19]: > 100 µM | GI50 [20]: 1.82 µM | CC50 [21]: > 100 µM | GI50 [22]: 1.66 µM | GI50 [23]: 1.98 µM | GI50 [24]: 0.04 µM | CC50 [25]: > 100 µM | CC50 [26]: > 100 µM | GI50 [27]: 2.48 µM | CC50 [27]: > 100 µM | GI50 [28]: 1.79 µM | CC50 [29]: > 100 µM | GI50 [30]: 1.77 µM | GI50 [31]: 2.14 µM | CC50 [31]: > 100 µM | CC50 [32]: > 100 µM | CC50 [33]: > 100 µM | CC50 [34]: > 100 µM | GI50 [35]: 1.73 µM | LC50 (50% lethal concentration) [35]: > 100 µM | CC50 [36]: > 100 µM | CC50 [37]: > 100 µM | GI50 [38]: 2.4 µM | CC50 [38]: > 100 µM
